In the library only some 3.5% were active in any assay of this set; here they are far more common.
ABHD4 inh = inhibitors of mouse ABHD4; actives 0.54% (n = 370,000); inhibition, % at 8.92 µM; purified mABHD4, FP-Rh probe fluorescence polarization;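 active means inhibition exceeding the mean over every tested compound plus 3 SD, cut at about 30% in these data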
Target sequence (Q8VD66 whole entry, looked up): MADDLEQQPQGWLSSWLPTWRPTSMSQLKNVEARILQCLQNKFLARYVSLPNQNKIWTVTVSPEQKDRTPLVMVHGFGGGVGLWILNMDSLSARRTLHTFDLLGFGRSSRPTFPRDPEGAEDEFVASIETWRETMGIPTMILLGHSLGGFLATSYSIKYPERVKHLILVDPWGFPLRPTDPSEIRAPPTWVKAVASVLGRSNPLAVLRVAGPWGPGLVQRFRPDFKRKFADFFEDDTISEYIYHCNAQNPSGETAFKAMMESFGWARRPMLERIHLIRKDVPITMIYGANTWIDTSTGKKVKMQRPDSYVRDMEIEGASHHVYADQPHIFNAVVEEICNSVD
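Test system: mouse ABHD4 enzyme, wild type. Reagent: FP-Rh fluorescent activity-based probe, added after compound pre-incubation. Timing: pre-incubation 45 min, probe exposure 60 min, at 25 °C. Technique: FP readout, ex 525 nm / em 598 nm. Benchmarks: high control S159A mutant with DMSO, low control median of compound wells.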
TCR CD3 inh = human TCR-CD3 binding inhibition. TAMRA-labeled TCR probe fluorescence, biochemical. inhibition, % at 9.4 µM. actives 0.37% (n = 360,000). AID 651800; in the data active means inhibition above about 19%;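 further: recombinant mutant TCR 2C K166C tagged with TAMRA read by polarization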
SIAE primary = blocks human sialic acid acetylesterase | AID 1053197 | SIAE FP-Rh probe binding, fluorescence polarization | inhibition, % at 9.66 µM | Q9HAT2 | actives 0.69% (n = 370,000);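 active means inhibition above a cutoff: mean of compounds within the control limits plus 3 SD of those, cut at about 17% in these data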
HTRA1 inh = blocks human HTRA1 serine peptidase; Q92743; recombinant HTRA1, FP-rhodamine activity-based probe, fluorescence polarization; inhibition, % at 5.96 µM; actives 0.5% (n = 340,000); AID 504803; in the data active means inhibition above about 36%
rCAG RNA binder = binds r(CAG) RNA repeats. r(CAG) RNA repeat, TO-PRO-1 dye displacement fluorescence. inhibition, % at 3 µM. actives 1.3% (n = 370,000). AID 651821;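 active means inhibition above the plate cutoff, the mean of all test compounds on that plate plus 3 SD, cut at about 35% in these data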;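 further: higher means more dye released from RNA so lower well fluorescence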
PRMT1 FP inh = blocks human protein arginine methyltransferase 1 | actives 1.3% (n = 370,000) | recombinant PRMT1, activity-based probe fluorescence polarization | inhibition, % at 2.79 µM | Q99873;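 active means inhibition above about 21% made by adding two undisclosed values, limit read from the data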
Target sequence (Q99873 whole entry, looked up): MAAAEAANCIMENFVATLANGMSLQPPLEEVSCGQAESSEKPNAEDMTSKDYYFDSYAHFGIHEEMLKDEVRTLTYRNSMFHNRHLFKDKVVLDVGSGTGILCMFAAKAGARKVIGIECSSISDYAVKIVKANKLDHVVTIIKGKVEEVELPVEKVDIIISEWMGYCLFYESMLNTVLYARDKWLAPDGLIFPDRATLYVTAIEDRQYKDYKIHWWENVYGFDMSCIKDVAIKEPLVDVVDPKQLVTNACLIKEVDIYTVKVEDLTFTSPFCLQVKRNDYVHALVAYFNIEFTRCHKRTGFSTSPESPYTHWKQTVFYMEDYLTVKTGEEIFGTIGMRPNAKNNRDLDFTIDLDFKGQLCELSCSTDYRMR
Each line names hits and unclear results; the compound was inactive in the other large screens.

N#Cc1sc2nc(-c3ccccc3)cc(-c3ccco3)c2c1N	HTRA1 inh 43
Cc1ccc(C)c(OCCC(=O)OCC(=O)N2c3ccccc3NC(=O)C2(C)C)c1	none
O=C(Nc1nc2ncccn2c1-c1ccc(C(F)(F)F)cc1)c1ccccc1	none (no result: TCR CD3 inh, HTRA1 inh)
COc1ccc(-c2cn(-c3ccccc3)c(=S)[nH]2)cc1OC	PRMT1 FP inh 23.2
O=C(N/N=C/c1cc(Cl)cc(Cl)c1O)c1ccncc1	PRMT1 FP inh 24
CCOC(=O)Cn1cc(CN2C(C(=O)OC)CN(Cc3ccc(Cl)cc3)CCS2(=O)=O)nn1 (stereo not drawn)	none (no result: TCR CD3 inh, HTRA1 inh)
CC(=O)N1CC=CC1(CC(C)C)C(=O)NCc1cc(F)cc(C(F)(F)F)c1 (stereo not drawn)	none
N=C(N)SCP(=O)(c1ccccc1)c1ccccc1	PRMT1 FP inh 68
COc1cc(-c2c(C(=O)c3ccccc3)[nH]c(N)c2C(N)=O)ccc1O	none (no result: TCR CD3 inh, HTRA1 inh, rCAG RNA binder)
Cc1cc(N=Nc2ccccc2C(=O)O)c(C)c(C)c1O	rCAG RNA binder 50
NC(=O)[C@@H]1CCCCNc2c(I)cc([N+](=O)[O-])cc2C(=O)N[C@@H](CCC(=O)O)C(=O)N[C@@H](CO)C(=O)N1	rCAG RNA binder 46
COc1ccccc1/C=C/C=N/n1c(-c2ccc(C)cc2)n[nH]c1=S	PRMT1 FP inh 22
CCN1CCN(Cc2ccc(NC(=O)c3cc(NC(=O)c4cc(-c5ccc(OC)cc5)n[nH]4)cc(OC)c3)cc2C(F)(F)F)CC1	TCR CD3 inh 27.9
COc1ccc(NS(=O)(=O)c2cccc(C(=O)NCc3ccco3)c2)cc1	PRMT1 FP inh 22.8
Fc1ccc(-c2ccnc(=S)[nH]2)cc1	PRMT1 FP inh 23.4
NC(=S)NN=CCn1cc([N+](=O)[O-])c(=O)[nH]c1=O	PRMT1 FP inh 23.8
Cc1ccc(P(=O)(CSC(=N)N)c2ccc(C)cc2)cc1	PRMT1 FP inh 70
CSC1=N/C(=C\c2ccc(Br)o2)C(=O)S1	PRMT1 FP inh 25
COC(=O)[C@]12C[C@H](CC(=O)NCCCCc3ccccc3)C(=O)N(CCc3ccc(OC)c(OC)c3)C1=C[C@H](C(C)(C)C)O[C@@H]2C	none (no result: TCR CD3 inh, HTRA1 inh)
COc1ccc(C(C[N+](=O)[O-])c2c(C)[nH]n(-c3ccccc3)c2=O)cc1 (stereo not drawn)	none
COc1ccc(S[C@]2(C(=O)N3CCN(c4ncccn4)CC3)CC(=O)N(c3ccccc3)[C@@H]2c2ccc(OC)cc2)cc1	none (no result: TCR CD3 inh, HTRA1 inh)
CCn1c(SCC(=O)Nc2cccc(NC(C)=O)c2)nnc1-c1ccco1	none
Cc1ccc(N2C(=O)/C(=C\c3ccco3)SC2=S)cc1	none
O=C(Sc1n[nH]c(=O)[nH]c1=O)c1ccccc1	PRMT1 FP inh 88
O=C(NC1CCCCN(Cc2cccc(Cl)c2)C1=O)c1ccc(Cl)cc1Cl (stereo not drawn)	none (no result: TCR CD3 inh, HTRA1 inh)
CC1(C(=O)NS(=O)(=O)c2ccccc2Cl)CCN1C(=O)C1(c2ccc(Cl)cc2)CCC1 (stereo not drawn)	rCAG RNA binder 47 (no result: HTRA1 inh)
CC1(C)Cc2c(c(=S)nc(-c3ccccc3)n2CCOCCO)CO1	PRMT1 FP inh 22
Cc1ccc(C)c(N2CCN(C(=O)c3cc4sccc4n3C)CC2)c1	PRMT1 FP inh 22.2
Cc1ccc(/C=C/C(=O)Nc2cccnc2)o1	none
O=C(Nc1cccc2ncccc12)c1ccc(-c2ccc(Br)cc2)o1	PRMT1 FP inh 25
CNC(=O)c1c(C)[nH]c(=S)c(C#N)c1-c1ccco1	PRMT1 FP inh 34
Cc1ccc(S(=O)(=O)N(C)[C@H]2C[C@H]3c4cc(-c5ccccc5C)ccc4CCN3C[C@H]2[C@H](C)O)cc1	none (no result: TCR CD3 inh, HTRA1 inh)
CCOC(=O)Oc1ccc2c(=O)c(Oc3cc(C)cc(C)c3)coc2c1	HTRA1 inh 49
COc1ccc(CN(C)S(=O)(=O)c2nnc(NC(=O)c3ccccc3)s2)cc1OC	none
O=C1C[C@H](c2ccc3ccccc3c2)N=C2N1/C(=C\c1ccccc1)[C@@H](c1ccccc1C(F)(F)F)N2Cc1ccc2c(c1)OCO2	none (no result: TCR CD3 inh, HTRA1 inh, rCAG RNA binder)
O=C1C=C(Nc2ccccc2)c2ccccc2C1=O	none
O=C(Nc1ccc(C(=O)O)cc1)/C(=C\C=C\c1ccccc1)NC(=O)c1ccccc1Cl	rCAG RNA binder 37
CCOC(=O)c1c(-c2ccc(OC)cc2)csc1NC(=O)CSc1nnc(C)c(=O)[nH]1	rCAG RNA binder 63.0
NC(=O)[C@@H]1CCNc2c(I)cc([N+](=O)[O-])cc2C(=O)N[C@@H](CCC(=O)O)C(=O)N[C@@H](CO)C(=O)N1	none (no result: ABHD4 inh, TCR CD3 inh, SIAE primary, rCAG RNA binder, PRMT1 FP inh)
CCC(COC(=O)c1ccccc1)Oc1cc(NCc2ccccc2)c2ncn(C(C)C)c2c1 (stereo not drawn)	ABHD4 inh 31
COc1ccc(C2(C(=O)Nc3ccc(S(=O)(=O)Nc4nc(C)cc(C)n4)cc3)CCCC2)cc1OC	none
COc1ccc(S[C@]2(C(=O)N3CCOCC3)CC(=O)N(C(=O)CCc3ccccc3)[C@@H]2c2ccc(OC)cc2)cc1	none (no result: TCR CD3 inh, HTRA1 inh)
CCOC(=O)[C@]12CCCCC/C=C\1N(Cc1ccc(OC)cc1)C(=O)[C@H]2CC(=O)N1CCC(c2ccccc2)CC1	none (no result: TCR CD3 inh, HTRA1 inh)
CCCCCCCCN1C(=O)[C@@H](CC(=O)N2CCN(C(=O)OCC)CC2)C[C@@]2(C(=O)OC)C1=C[C@H](C(C)(C)C)O[C@@H]2C	none (no result: HTRA1 inh)
COc1cc(NC(=O)c2cc3cccc(OC)c3o2)cc(C(=O)Nc2cccc(C(F)(F)F)c2)c1	TCR CD3 inh 44.7
c1ccc(-n2c(SCc3cccc4ccccc34)nnc2-c2ccccn2)cc1	none (no result: TCR CD3 inh, HTRA1 inh)
CCOC(=O)NC[C@@]1(C(=O)OC)CC(=O)N(Cc2ccc(Cl)cc2)[C@@H]1c1ccc(OC)cc1	none (no result: TCR CD3 inh, HTRA1 inh)
N#CCNC1CC(=O)N(c2ccc(F)cc2)C1=O (stereo not drawn)	PRMT1 FP inh 22
O=C1C=CC2(O[C@H](c3ccccc3)[C@@H](c3ccccc3)O2)[C@H](Sc2ccccc2O)C1	PRMT1 FP inh 96
Cc1cc(C)c(NC(=O)CSc2nnc(-c3ccncc3)n2Cc2ccco2)c(Cl)c1	PRMT1 FP inh 22
Nc1nc(SCc2ccccc2)ns1	PRMT1 FP inh 23
Cn1ccc2c(-c3ccc(F)nc3)cc3c(c21)C1CCC3C1 (stereo not drawn)	PRMT1 FP inh 23 (no result: HTRA1 inh)
CCOc1ccccc1C(O)C1=CC(=O)c2ccccc2C1=O (stereo not drawn)	ABHD4 inh 43, rCAG RNA binder 38
COc1ccc(N2C(=O)CC(N3CCN(c4ccccc4F)CC3)C2=O)cc1 (stereo not drawn)	none
CCN(CC)CCSc1nc(O)c(Cc2ccccc2)c(=O)n1-c1ccccc1	none
CCOC(=O)C(NC(=O)CCl)(Nc1sc(C)c(CC)c1C#N)C(F)(F)F (stereo not drawn)	PRMT1 FP inh 22
CC/C(=N\Nc1ccccc1[N+](=O)[O-])c1ccc(O)cc1	ABHD4 inh 40.0 (no result: HTRA1 inh)
Fc1ccc(Cn2ccc3ccc(-c4ccc5ccn(Cc6ccc(F)cc6)c5c4)cc32)cc1	none (no result: TCR CD3 inh, HTRA1 inh)
CN1C(=O)NC(c2ccccc2[N+](=O)[O-])C2=C1CC(C)(C)CC2=O (stereo not drawn)	none
CCOC(=O)COc1ccc(C(C)c2ccc(NC(=O)OC(C)(C)C)cc2)cc1 (stereo not drawn)	none (no result: TCR CD3 inh, HTRA1 inh)
COc1ccc2cc1Oc1ccc(cc1)C[C@H]1c3c(cc4c(c3Oc3cc5c(cc3OC)CCN(C)[C@@H]5C2)OCO4)CCN1C	SIAE primary 19.1
C#CCN1CC(N(C)CCO)CS1(=O)=O (stereo not drawn)	none (no result: TCR CD3 inh, HTRA1 inh)
O=C(c1ccoc1)N1CCN(c2cc(-c3ccco3)nc3cc(-c4ccccc4)nn23)CC1	none
CN(C)/C=C/c1onc(-c2c(Cl)cccc2Cl)c1C#N	none
COc1ccc(C(=O)Nc2ccc3c(c2)C(=O)N(C)[C@H]2CC[C@H](CC(=O)NCC4CC4)O[C@@H]2CO3)cc1	none (no result: TCR CD3 inh, HTRA1 inh)
CC(=O)c1ccc2c(c1)C1C=CCC1C(c1cc3c(cc1Br)OCO3)N2 (stereo not drawn)	none
O=C(Nc1ccc(OC(F)(F)F)cc1)Nc1c(-c2ccc(F)cc2)nc2ncccn12	none (no result: TCR CD3 inh, HTRA1 inh)
COc1cc(C=Nn2c(-c3n[nH]c4c3CCC4)n[nH]c2=S)ccc1OCc1ccccc1	none (no result: TCR CD3 inh, HTRA1 inh)
Cc1cccc(Nc2n[nH]c(=S)s2)c1C	PRMT1 FP inh 24
CC1=C2NC(N)=[N+](Cc3ccc4c(c3)OCO4)CC2NOC1 (stereo not drawn)	none (no result: TCR CD3 inh, HTRA1 inh, rCAG RNA binder)

High-throughput results (PubChem BioAssay)
